# In ChEMBL document CHEMBL1139016, “Synthesis and antiviral activity of 2'-deoxy-2'-fluoro-2'-C-methyl purine nucleosides as inhibitors of hepatitis C virus RNA replication” (Bioorg Med Chem Lett, 2006):
# How the values were obtained:
# Hepatitis C virus = assay: Antiviral activity against HCV replication; assay type: functional, organism-based, Hepacivirus hominis
# Huh-7 = assay: Cytotoxicity against Huh7 cells by MTS assay; assay type: functional; details: Homo sapiens
# In short: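 Cells exposed to compound for 96 h; viability read by MTS tetrazolium reduction (non-radioactive cell proliferation kit); CC50 taken as the 50% cytotoxic concentration.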
Structure (SMILES),EC90 (Hepatitis C virus) [µM],CC50 (Huh-7) [µM]
C[C@@]1(O)[C@H](O)[C@@H](CO)O[C@H]1n1cnc2c(=O)[nH]c(N)nc21 [2'-B-METHYL-GUANOSINE],10.8,> 100
C[C@@]1(F)[C@H](O)[C@@H](CO)O[C@H]1n1cnc2c(Cl)ncnc21,88.2,27.1
C[C@@]1(F)[C@H](O)[C@@H](CO)O[C@H]1n1cnc2c(N)ncnc21,> 100,> 100
C[C@@]1(F)[C@H](O)[C@@H](CO)O[C@H]1n1cnc2c(Cl)nc(N)nc21,62.4,> 100
C[C@@]1(F)[C@H](O)[C@@H](CO)O[C@H]1n1cnc2c(O)nc(N)nc21,56,> 100
C[C@@]1(O)[C@H](O)[C@@H](CO)O[C@H]1n1cnc2c(N)ncnc21,1.4,15
